Compounds with a hit are over-represented: about 4.9% of the library has one in this group of screens.
STAT3 blocker: inhibitors of IL-6 induced STAT3 signaling | U3A cells, IL-6 STAT3-luciferase reporter, luminescence; host cell line lacks STAT1 | inhibition, % at 5.5 µM | 190,000 tested, 0.89% active;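 active means inhibition above the mean inhibition across all screened compounds plus 3 SD, cut at about 44% in these data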
STAT1 activator: activators of IFN-gamma induced STAT1 signaling. NIH 3T3 STAT1-luciferase reporter, luminescence; 100% = IFN-gamma alone, no compound. activation (% of control), % at 5.5 µM. 200,000 tested, 2.6% active. AID 932;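 active means activation above the screen-wide mean activation plus 3 SD, cut at about 130% in these data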
APP 5'UTR act: APP 5'UTR luciferase reporter activation. 190,000 tested, 1% active. activation, % at 2 µM. SH-SY5Y APP 5'UTR luciferase reporter, luminescence; zero percent = DMSO vehicle wells;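 active means activation above a set limit, based on mean plus 3 SD of controls, cut at about 140% in these data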
STAT3 act: activators of IL-6 induced STAT3 signaling; activation (% of control), % at 5.6 µM; U3A cells, IL-6 STAT3-luciferase reporter, luminescence; 100% = signal with IL-6 EC80 alone; 190,000 tested, 0.91% active;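 active means activation above the screen-wide mean of compound activation plus 3 SD, cut at about 130% in these data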
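Material: human STAT1-deficient U3A cells with stable STAT3-luciferase reporter / Probe or stimulus: IL-6 stimulus at 33 ng/mL final / Schedule: 1 h compound pre-exposure, 6 h IL-6 stimulation, 37 °C / Technique: luminescence / Read-out basis: percent of IL-6-only median luminescence / Control set: IL-6-only high control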
STAT1 blocker: reduces IFN-gamma driven STAT1 reporter signal; NIH 3T3 STAT1-luciferase reporter, luminescence; 200,000 tested, 0.35% active; inhibition, % at 5.5 µM; AID 920;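 active means inhibition above a set limit, the mean inhibition across all tested compounds plus 3 SD, cut at about 34% in these data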
NF-kB neuron act: compounds increasing NF-kB expression in human neuronal cells. NF-kB reporter expression; hits give high values. fold change at 12.5 µM. 190,000 tested, 1.6% active; in the data active means fold change above about 3.3
STAT1 act conf: confirmation of STAT1 signaling activators. AID 1262. 1,200 tested, 97% active. activation (% of control), % at 5.7 µM. NIH 3T3 STAT1-luciferase reporter, IFN-gamma potentiation, luminescence; 100% = IFN-gamma EC80 alone, no compound. shares compounds with STAT1 activator;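 active means activation above a set limit carried over from the earlier primary STAT1 screen, cut at about 140% in these data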
NFkB act STAT1ct: NF-kappaB activation in STAT1 activator counter-screen; shares compounds with STAT1 activator; HEK293T NF-kB luciferase reporter, TNF-alpha stimulated, luminescence; 100% = TNF-alpha with vehicle only; activation (% of control), % at 5.7 µM; 1,200 tested, 43% active; AID 1306;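 active means activation above the mean of solvent-only control wells plus 3 SD, set per campaign, cut at about 130% in these data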;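 further: TNF-alpha given at a submaximal dose yielding about 80% of full reporter signal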
STAT3 act 2: activates human STAT3, counter-screen to STAT1 activators | activation (% of control), % at 5.7 µM | U3A cells STAT3-luciferase reporter, IL-6, luminescence; cells lack STAT1; 100 = IL-6 alone, no compound effect | 1,200 tested, 46% active | shares compounds with STAT1 activator;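 active means activation above the solvent-only control well mean plus 3 SD, set per plate batch, cut at about 110% in these data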;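 further: higher means more STAT3 reporter activation so hits are non-selective activators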
Large screens that a line does not name were inactive (follow-up assays come after a bar, where shown).

COC(=O)C1=C(C)Nc2nc(SCc3ccccc3)[nH]c(=O)c2C1c1cccs1 (stereo not drawn)	none
Cc1ccc(NC(=O)c2scc3c2CCCC3)cc1	STAT1 activator 155, APP 5'UTR act 195, NF-kB neuron act 9.5 | STAT1 act conf 252 | NFkB act STAT1ct inactive | STAT3 act 2 inactive
COc1ccc(C(=O)CC(=O)C(=O)NCCc2cccc(C)c2)cc1	none
COc1ccc(C(=O)NC(=S)Nc2ccccc2F)cc1	STAT1 activator 158 | STAT1 act conf 171 | NFkB act STAT1ct 134 | STAT3 act 2 inactive
Cn1ccsc1=NC(=O)c1ccccc1F	none
Cc1cc(C(=O)N/N=C2\CC(=O)CC(C)(C)C2)c(C)n1-c1ccccc1	none
COc1ccc(/C=C/c2nc3ccccc3n2Cc2ccc(OC)c(OC)c2)cc1	STAT1 activator 184, APP 5'UTR act 181, NF-kB neuron act 6.8 | STAT1 act conf 183 | NFkB act STAT1ct 135 | STAT3 act 2 125
COc1cccc(-c2nc(=S)c3c(n2Cc2ccco2)CCCC3)c1	none
O=C(Nc1ccncc1)Nc1ccccn1	none
COc1ccc(-c2[nH]ncc2N=Nc2cc(C)cc(C)c2)cc1	none
CCOC(=O)c1sc(NC(=O)Nc2ccc(F)cc2)nc1C	STAT1 activator 160, NF-kB neuron act 5.3 | STAT1 act conf 236 | NFkB act STAT1ct 135 | STAT3 act 2 112
O=C(NCc1ccccn1)C(=O)Nc1ccccc1	none
CCOc1ccc2nc(NC(=O)Nc3cccs3)sc2c1	STAT1 activator 183.9, APP 5'UTR act 215.8, NF-kB neuron act 9.52 | STAT1 act conf 252.9 | NFkB act STAT1ct 149.2 | STAT3 act 2 120.6
CCOc1ccccc1C(=O)N1CCN(c2ccc(C(F)(F)F)cn2)CC1	none
O=C(COC(=O)CC1CC2CCC1C2)Nc1cccc(S(=O)(=O)NC2=NCCCCC2)c1 (stereo not drawn)	none
CCc1nnc(NC(=O)CCC(=O)Nc2ccccc2)s1	none
Cc1cccc(NC(=O)c2ccccn2)c1C	none
Cc1cc(C(=O)CSc2ncccn2)c(C)n1-c1cccc(F)c1	STAT1 activator 172, APP 5'UTR act 162 | STAT1 act conf 191 | NFkB act STAT1ct inactive | STAT3 act 2 111
CN1C(=O)/C(=C/C=C2\SCCN2C)SC1=S	STAT1 activator 159, APP 5'UTR act 174, NF-kB neuron act 4.4 | STAT1 act conf 224 | NFkB act STAT1ct inactive | STAT3 act 2 inactive
CC(=O)Oc1ccc(/C=N/NC(=S)Nc2ccccc2)cc1	STAT1 activator 160.5, NF-kB neuron act 5.31 | STAT1 act conf 209.0 | NFkB act STAT1ct inactive | STAT3 act 2 inactive
CCn1ncc([N+](=O)[O-])c1C(=O)Nc1c(C)nn(Cc2ccc(F)cc2)c1C	none (no result: STAT3 blocker, STAT3 act)
COC(=O)c1cn[nH]c1NC(=S)Nc1ccccc1C	STAT1 activator 151 | STAT1 act conf 169 | NFkB act STAT1ct inactive | STAT3 act 2 117
Cc1cc(C)cc(NC(=O)c2ccccc2CC[N+](=O)[O-])c1	none
Cc1cccc(C(=O)n2c(=S)nc3ccccn32)c1	STAT1 activator 192, NF-kB neuron act 4.4 | STAT1 act conf 430 | NFkB act STAT1ct 185 | STAT3 act 2 127
Cc1ccc2nc(-c3ccc(NS(=O)(=O)c4ccc(F)c(F)c4)cc3)sc2c1	STAT1 activator 172, APP 5'UTR act 180, NF-kB neuron act 6.5 | STAT1 act conf 217 | NFkB act STAT1ct 137 | STAT3 act 2 inactive
Cc1ccc(C2=NN(C(=O)CN3C(=O)c4ccccc4S3(=O)=O)C(c3ccco3)C2)cc1 (stereo not drawn)	none
COC(=O)c1c(C)[nH]c(C(=O)/C=C/c2cccc(Cl)c2)c1C	none
Cn1c(N)c(C(=O)COC(=O)CNS(=O)(=O)c2cccc(Cl)c2)c(=O)n(C)c1=O	none
CCOc1ccc2nc(N3CCOCC3)nc(C)c2c1	STAT1 activator 155, NF-kB neuron act 3.8 | STAT1 act conf 181 | NFkB act STAT1ct inactive | STAT3 act 2 inactive
CCOc1ccc2nc(NC(=S)N(C)C)sc2c1	STAT1 activator 183, APP 5'UTR act 167, NF-kB neuron act 12 | STAT1 act conf 293 | NFkB act STAT1ct 134 | STAT3 act 2 inactive
CSc1ccc(-c2nnn(Cc3ccc(Br)cc3)n2)cc1	none
Cc1oc(-c2ccc(-c3ccccc3)cc2)nc1CN1CCN(CC(=O)N(C)C)CC1	STAT1 activator 155 | STAT1 act conf 191 | NFkB act STAT1ct inactive | STAT3 act 2 128
Brc1ccc(-c2cn3c(n2)SCC3)cc1	STAT1 activator 166.0, APP 5'UTR act 157.2, NF-kB neuron act 5.16 | STAT1 act conf 199.2 | NFkB act STAT1ct 136.8 | STAT3 act 2 inactive
COc1ccc(/C=C/C(=O)OCC(=O)NCCC2=CCCCC2)cc1S(=O)(=O)N1CCOCC1	none
CCOC(=O)c1sc2nc(NC(=O)C(C)(C)C)sc2c1C	STAT1 activator 157 | STAT1 act conf 202 | NFkB act STAT1ct 134 | STAT3 act 2 inactive
CN(C)C=Nc1ccc2nn(-c3ccccc3)nc2c1	STAT1 activator 165, NF-kB neuron act 5.6 | STAT1 act conf 186 | NFkB act STAT1ct 134 | STAT3 act 2 inactive
COc1ccc(-c2cc(=NC(CC(C)C)C(=O)O)c3cc(C)ccc3o2)cc1 (stereo not drawn)	STAT1 activator 156, NF-kB neuron act 4.3 | STAT1 act conf 144 | NFkB act STAT1ct 136 | STAT3 act 2 inactive
COc1ccccc1/C=N/Nc1cc(N(C)C)nc(N(C)C)n1	none
C/C(=N\NC(=O)c1c(C)nc2ccccn12)c1ccc(N2CCOCC2)cc1	none
COC(=O)CS(=O)(=O)c1cccc2cccnc12	none
Cc1cc2cc(CCNC(=O)c3cccs3)c(=O)[nH]c2cc1C	STAT1 activator 151.4 | STAT1 act conf 175.8 | NFkB act STAT1ct inactive | STAT3 act 2 inactive
COc1ccc(C(=O)c2sc3nc(-c4ccccc4)ccc3c2N)cc1	none
CC1Cc2ccccc2N1C(=O)Cn1cnc2ccccc21 (stereo not drawn)	none
Cc1ccc2cc(CCNC(=O)c3cccs3)c(=O)[nH]c2c1C	STAT1 activator 165, NF-kB neuron act 4 | STAT1 act conf 187 | NFkB act STAT1ct 135 | STAT3 act 2 inactive
CCN(CC)CCOC(=O)c1ccc(NC(=O)c2cn(-c3ccccc3)nc2-c2cccs2)cc1	STAT1 activator 155 | STAT1 act conf inactive | NFkB act STAT1ct inactive | STAT3 act 2 inactive
Cn1c(C(=O)Nc2ccc3c(c2)OCCO3)cc2sccc21	STAT1 activator 186, APP 5'UTR act 152, NF-kB neuron act 9.1 | STAT1 act conf 272 | NFkB act STAT1ct inactive | STAT3 act 2 inactive
CCN(CC)c1ccc(/C=N/NC(=O)c2ccco2)cc1	STAT1 activator 165, NF-kB neuron act 6.3 | STAT1 act conf 217 | NFkB act STAT1ct inactive | STAT3 act 2 inactive
O=c1[nH]c2cc(NCCO)c([N+](=O)[O-])cc2[nH]1	none
